# From PubChem BioAssay
# ZTA counter: counter-screen for EBNA-1 inhibitors: inhibitors of Epstein-Barr virus ZTA; hit rate 0.15% among 320,000; P03206; AID 2234; inhibition, % at 11 µM; ZTA-DNA binding, fluorescence polarization; in the data active = inhibition above about 33%
# Target sequence (P03206 whole entry, looked up): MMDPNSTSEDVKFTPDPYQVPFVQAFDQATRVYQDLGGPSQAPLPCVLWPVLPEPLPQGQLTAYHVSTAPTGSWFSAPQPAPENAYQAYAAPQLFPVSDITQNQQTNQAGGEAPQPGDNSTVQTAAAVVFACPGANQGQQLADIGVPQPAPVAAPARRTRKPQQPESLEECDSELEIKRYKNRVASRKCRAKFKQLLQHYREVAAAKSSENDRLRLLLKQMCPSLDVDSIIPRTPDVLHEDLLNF
# HNF4A DNA FP: change in binding of human HNF4 alpha to DNA; P41235; HNF4a-FITC DNA binding, fluorescence polarization, 1 h; activity change, % at 10 µM; hit rate 0.3% among 360,000; in the data active = activity change above about 30%, passing the limit was not always enough
# Bfl-1 A1 inh: inhibitors of the anti-apoptotic protein A1, read as caspase activation; AID 2462; MEF A1-2A-BIM cells, Caspase-Glo 3/7 luminescence, 3 h; percent of clofoctol response, vehicle zero; hit rate 0.066% among 330,000; caspase activation, % (concentration not given with the values);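 active = over half of replicate activation scores above 10%, or exactly half above 10 with the replicate mean above 10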
# CSN inh: blocks human CSN-mediated cullin deneddylation; Purified CSN, SCF-Nedd8-OG deneddylation, fluorescence polarization; inhibition, % at 12.5 µM; Q92905; hit rate 0.38% among 360,000;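 active = pattern-corrected inhibition above about 35%, with an unprinted fluorescence ratio check between 0.5 and 1.5, limit read from the data, passing the limit was not always enough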
# Target sequence (Q92905 whole entry, looked up, one chain of several): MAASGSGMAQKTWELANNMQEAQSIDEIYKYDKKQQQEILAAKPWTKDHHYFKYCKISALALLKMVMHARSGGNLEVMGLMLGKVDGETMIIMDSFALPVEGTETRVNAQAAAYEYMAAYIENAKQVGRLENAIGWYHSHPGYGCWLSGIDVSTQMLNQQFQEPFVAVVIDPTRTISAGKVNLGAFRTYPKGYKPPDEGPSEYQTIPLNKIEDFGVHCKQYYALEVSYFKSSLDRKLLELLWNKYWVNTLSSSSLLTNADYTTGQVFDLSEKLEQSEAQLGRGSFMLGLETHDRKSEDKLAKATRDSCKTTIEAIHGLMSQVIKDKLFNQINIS
#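 Assay system: purified human Csn5 enzyme expressed in HEK293T cells; measure: % inhibition; also added: SCFSkp2-Nedd8OG substrate at 10 nM final; technique: fluorescence polarization; times: reaction 90 min, room temperature; medium: Tris buffer pH 7.5, NaCl, DTT, Tween-20, trehalose, ovalbumin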
# EBNA-1 inhibitor: blocks EBNA-1 binding to DNA; EBNA-1 DNA binding, fluorescence polarization; hit rate 0.34% among 300,000; inhibition, % at 14.8 µM; in the data active = inhibition above about 28%
# LANA-H2B inh: blocks KSHV LANA binding to histone H2A/H2B; Q9QR71; inhibition, % (concentration not given with the values); cell-free LANA-H2A/H2B peptide, fluorescence polarization; hit rate 0.6% among 320,000; in the data active = inhibition mostly above about 10%, no sharp cut-off; inactive = mostly below about 6.7%
# EBNA-1 inh conf: EBNA-1 (EBV) inhibition, confirmation | shares compounds with EBNA-1 inhibitor | Recombinant EBNA-1 DBD, Cy5-DNA fluorescence polarization | inhibition, % at 14.8 µM | hit rate 35% among 830 | AID 2292;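 active = mean inhibition across replicates above a set limit taken from the earlier primary screen, cut at about 28% in these data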
# ZTA counter trip: ZTA (EBV) inhibition, triplicate counter-screen. shares compounds with EBNA-1 inhibitor. Zta-ZRE DNA binding, Cy5 fluorescence polarization. inhibition, % at 11.1 µM. 830 tested, under 10 active;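 active = mean inhibition over triplicates above a set limit taken from the primary EBNA-1 screen, cut at about 37% in these data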;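 note: purified full length Zta protein with Cy5 labeled ZRE DNA probe; inhibitors lower polarization by freeing the labeled DNA probe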
# Numbers stand for hits; . = inactive; ? = inconclusive; / = no result shown; + = active, no number. Hits are enriched below; roughly 1.5% of the tested compounds scored in any of these assays.
SMILES,ZTA counter,HNF4A DNA FP,Bfl-1 A1 inh,CSN inh,EBNA-1 inhibitor,LANA-H2B inh,EBNA-1 inh conf,ZTA counter trip
COc1ccc(N2CCN(C3CCCN(Cc4cccc(C(C)=O)c4)C3)CC2)cc1 (stereo not drawn),.,.,.,.,.,.,/,/
O=C(COc1ccccc1)N=C1SC2CS(=O)(=O)CC2N1Cc1ccccc1 (stereo not drawn),.,.,.,.,+,.,.,.
O=c1cc(-c2ccccc2)oc2cc(O)c(O)c(O)c12,/,.,/,.,/,/,/,/
CCOC(=O)Cc1csc(NC(=O)CSc2nc(N)c3c(C)c(C)sc3n2)n1,.,.,.,.,168.8,.,.,.
CC(C)COC(=O)N1C[C@H](O)C[C@H]1C(=O)Nc1ccc(Cl)cc1,.,.,.,.,.,.,/,/
CCCc1nc2nc(C)c(NS(=O)(=O)c3ccc([N+](=O)[O-])cc3)c(=O)n2[nH]1,.,.,.,.,.,.,/,/
COc1ccc(/C=N/n2cnc3c([nH]c4ccccc43)c2=O)cc1CO,.,.,.,.,28.9,.,.,.
CCCCn1nc(C(=O)N2CCN(S(=O)(=O)c3ccccc3)CC2)c2ccccc2c1=O,.,.,.,.,.,.,/,/
Cc1sc2ncnc(SCC(=O)NNC(=O)COc3cccc4ccccc34)c2c1C,.,.,.,.,119.0,.,97.9,.
O=c1c2ccccc2nnn1CSc1nnc(Nc2ccccc2)s1,.,.,.,.,36.1,.,.,.
O=C(CSc1nc2ccccc2s1)Nc1nccs1,.,.,.,.,65,.,.,.
O=C(NCc1ccc(F)cc1)c1cc2c(cc1Cl)N1CCCCCC1=NS2(=O)=O,.,.,.,.,/,.,/,/
CCOC(=O)C1(Cc2cccc(OC)c2)CCN(C/C=C/c2ccc(OC)cc2)CC1,.,.,.,.,.,.,/,/
N#Cc1cccc(C#N)c1Oc1ccc(S(=O)(=O)Nc2ccc(Cl)cc2)cc1,.,.,.,.,.,.,/,/
Cc1nc(C)c(NC(=O)N2CCc3ccccc32)cc1NC(=O)N1CCc2ccccc21,.,.,.,.,.,.,/,/
O=C(N/N=C/c1cccc([N+](=O)[O-])c1)c1cc(-c2ccc3c(c2)OCO3)n[nH]1,.,.,.,.,62,.,.,.
COc1ccc(OC)c(-n2c(-c3cnccn3)n[nH]c2=S)c1,.,.,.,.,.,.,/,/
CN(Cc1ccccc1)S(=O)(=O)c1ccc(Cl)c(C(=O)N2CCOCC2)c1,/,.,/,.,/,/,/,/
O=C(Nc1ccc(S(=O)(=O)N2C[C@@H]3C[C@@H](C2)c2cccc(=O)n2C3)cc1)c1ccc(F)cc1,.,.,.,.,/,.,/,/
C=CCNC(=S)NNC(=O)c1ccccc1,.,.,.,.,77,.,.,.
CCOC(=O)Nc1ccc2c(COC(=O)CN(C)S(=O)(=O)c3ccc(C)cc3)cc(=O)oc2c1,.,.,.,.,56.1,.,.,.
COC(=O)C1=C(N)N(c2ccccc2C(F)(F)F)C2=C(C(=O)CCC2)C1c1ccc2c(c1)OCO2 (stereo not drawn),.,.,.,.,30.7,.,.,.
CC(=O)c1sc(NC(=O)COc2ccc(Br)cc2)nc1C,.,.,.,.,42.7,.,.,.
O=C(CCCCCNc1nc(=S)[nH]c2ccccc12)NCCc1ccc(Cl)cc1,.,.,.,.,66.1,.,67.9,.
Cc1ccc2nc(NC(=O)CSCC(=O)Nc3cc(C)on3)sc2c1,.,.,.,.,/,/,/,/
SMILES,ZTA counter,HNF4A DNA FP,Bfl-1 A1 inh,CSN inh,EBNA-1 inhibitor,LANA-H2B inh,EBNA-1 inh conf,ZTA counter trip
COC(=O)c1sc(NC(=O)COc2ccc(OC)cc2)nc1C,.,.,.,.,30.1,.,.,.
CCOC1=C2[C@H](c3ccccc3F)N(S(=O)(=O)c3ccc(C)cc3)C[C@H]2n2c(=O)n(-c3ccccc3)c(=O)n2C1,/,.,/,.,/,/,/,/
Cc1ccc2[nH]c3c(=O)n(Cc4ccncc4)cnc3c2c1,.,.,.,.,.,.,/,/
COC(=O)c1cn(NC(=O)Cc2ccc(Cl)c(Cl)c2)c(=O)c2ccccc12,.,.,.,.,44,.,.,.
COc1ccc(-c2nn(-c3ccccc3)cc2/C=N/O)cc1,.,.,.,.,.,.,/,/
CCCCn1c(N)c(N(CCC(C)C)C(=O)c2cc(-c3ccco3)nc3ccccc23)c(=O)[nH]c1=O,.,.,.,.,51.3,.,.,.
NS(=O)(=O)c1ccc(NC(=S)NC(=O)c2ccc3c(c2)OCO3)cc1,.,.,.,.,61.1,.,72.3,.
O=C(NCc1ccc2c(c1)OCO2)C1CCC(CNS(=O)(=O)c2ccc(Cl)cc2)CC1 (stereo not drawn),.,.,.,.,29.9,.,63.3,.
O=C(CSc1nc(=O)n(CCN2CCOCC2)c2c1CCCC2)Nc1ccc(F)cc1F,.,.,?,.,.,.,/,/
Cc1ccc(C(=O)CCC(=O)OCC(=O)N(CC(C)C)c2c(N)n(Cc3ccccc3)c(=O)[nH]c2=O)cc1,.,.,.,.,.,.,/,/
Cc1ccccc1-c1nsc(SCC(=O)Nc2ccc3c(c2)OCO3)n1,.,.,.,.,31.3,.,.,.
Cc1cccc(NC(=O)CNC(=O)COc2ccc(C(=O)c3ccc(F)cc3)cc2)c1C,.,.,.,.,41,.,.,.
CCCCNCC(=O)Nc1sc(C)c(C)c1C(=O)OCC,.,.,.,.,.,.,/,/
O=c1[nH]c(/C=C/c2ccccc2)c([N+](=O)[O-])c(=O)[nH]1,/,.,.,.,/,.,/,/
NS(=O)(=O)c1ccc(CCNC(=O)c2cc(-c3ccccn3)nc3ccc(Br)cc23)cc1,.,.,.,.,43,.,36,.
O=C(c1ccccc1F)N1CCN(S(=O)(=O)c2ccc(S(=O)(=O)N3CCCCCC3)cc2)CC1,.,.,.,.,31,.,33,.
COc1ccc2nc(NC(=O)CSc3nc(SC)ns3)sc2c1,.,.,.,.,.,.,/,/
O=C(CSc1nc2ccc(NC(=O)CSc3nnnn3-c3ccccc3)cc2s1)Nc1ccccc1,.,.,.,.,48.8,.,61.2,.
Cc1cccc(C)c1NC(=O)COc1ccc2c(C)c(Cc3ccccc3)c(=O)oc2c1,.,.,.,.,67.7,.,.,.
Cc1cc(C)n(-c2ccc(Cl)c(C(=O)OCC(N)=O)n2)n1,.,.,.,.,36.5,.,.,.
CCOC(=O)c1sc(NC(=O)COc2ccc3c(c2)OCO3)nc1C,.,.,.,.,64.8,.,124.1,.
